Measured values as given in ChEMBL document CHEMBL1156144, “Biaryl ethers as novel non-nucleoside reverse transcriptase inhibitors with improved potency against key mutant viruses” (J Med Chem, 2009).

Key:
[1] = Inhibition of RNA-dependent DNA polymerase activity of wild type HIV reverse transcriptase assessed as BrdU incorporation by standard ECL assay; parameters: species or system Human immunodeficiency virus
In short: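 Purified recombinant wild-type RT polymerase activity was measured using a 500-nt heteropolymeric RNA template and a biotinylated DNA primer. BrdU incorporation was detected with a ruthenylated anti-BrdU antibody by electrochemiluminescence. Ki is the geometric mean of at least two determinations, each within 25% of the mean.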

[2] = tested on: Human immunodeficiency virus; test: Antiviral activity against wild type HIV H9-3B infected in human MT2 cells assessed as inhibition of viral replication measuring p24 level after 3 days in presence of 10% fetal bovine serum; format: functional; conditions: Human immunodeficiency virus 1, MT2, Serum; read-out: CIC95
In short: (§1)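 Multiple-cycle spread assay in MT2 cells with wild-type H9IIIB virus. Cells were infected overnight at moi ≈ 0.01 without compound, washed, then cultured 3 days across varying compound concentrations in RPMI 1640 with 10% FBS or 50% NHS. p24 was measured in supernatants. CIC95 is the lowest concentration inhibiting replication ≥95%, as the geometric mean of ≥2 determinations.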

[3] = tested on: Human immunodeficiency virus; test: Antiviral activity against wild type HIV H9-3B infected in human MT2 cells assessed as inhibition of viral replication measuring p24 level after 3 days in presence of 50% normal human serum; format: functional; conditions: Human immunodeficiency virus 1, H9-3B, 72 h, read-out: CIC95; in short: as §1
[4] = tested on: Human immunodeficiency virus; test: Antiviral activity against HIV with reverse transcriptase K103N mutant infected in human MT2 cells assessed as inhibition of viral replication measuring p24 level after 3 days in presence of 10% fetal bovine serum; format: functional; conditions: Human immunodeficiency virus 1, MT2, Serum, 72 h; read-out: CIC95
In short: (§2)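 Multiple-cycle replication (Spread) assay in MT2 cells with H9IIIB-background mutant virus. Cells were infected overnight at moi ≈ 0.01 without compound, washed, then cultured 3 days across a range of compound concentrations in medium with 10% FBS. p24 was measured in supernatants. CIC95 is the lowest concentration inhibiting replication by ≥95%, reported as the geometric mean of ≥2 determinations.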

[5] = tested on: Human immunodeficiency virus; test: Antiviral activity against HIV with reverse transcriptase Y181C mutant infected in human MT2 cells assessed as inhibition of viral replication measuring p24 level after 3 days in presence of 10% fetal bovine serum; format: functional; conditions: Human immunodeficiency virus 1, MT2, Serum, 72 h; read-out: CIC95; in short: as §2
[6] = tested on: Human immunodeficiency virus; test: Antiviral activity against HIV with reverse transcriptase K103N/Y181C double mutant infected in human MT2 cells assessed as inhibition of viral replication measuring p24 level after 3 days in presence of 10% fetal bovine serum; format: functional; conditions: Human immunodeficiency virus 1, MT2, Serum, 72 h; read-out: CIC95; in short: as §2
[7] = Clearance in Sprague-Dawley rat at 2 mg/kg, iv; format: ADME, organism-based; parameters: dose 2 mg/kg, route intravenous; conditions: in vivo
[8] = Volume of distribution in Sprague-Dawley rat at 2 mg/kg, iv; format: ADME, organism-based; parameters: dose 2 mg/kg, route intravenous; conditions: in vivo
[9] = tested on: Rattus norvegicus; test: AUC in Sprague-Dawley rat at 10 mg/kg, po; format: ADME, organism-based, Plasma; parameters: dose 10 mg/kg, route oral; conditions: in vivo
[10] = Half life in Sprague-Dawley rat at 2 mg/kg, iv; format: ADME, organism-based; parameters: dose 2 mg/kg, route intravenous; conditions: in vivo
[11] = Clearance in Beagle dog at 0.5 mg/kg, iv; format: ADME, organism-based, Canis lupus familiaris; parameters: dose 0.5 mg/kg, route intravenous; conditions: in vivo
[12] = Volume of distribution in Beagle dog at 0.5 mg/kg, iv; format: ADME, organism-based, Canis lupus familiaris; parameters: dose 0.5 mg/kg, route intravenous; conditions: in vivo
[13] = tested on: Canis familiaris; test: AUC in Beagle dog at 1 mg/kg, po; format: ADME, organism-based, Canis lupus familiaris, Plasma; parameters: dose 1 mg/kg, route oral; conditions: in vivo
[14] = Half life in Beagle dog at 0.5 mg/kg, iv; format: ADME, organism-based, Canis lupus familiaris; parameters: dose 0.5 mg/kg, route intravenous; conditions: in vivo
[15] = Oral bioavailability in Beagle dog at 1 mg/kg; format: ADME, organism-based, Canis lupus familiaris; conditions: in vivo
[16] = Clearance in rhesus monkey at 1 mg/kg, iv; format: ADME, organism-based, Macaca mulatta; parameters: dose 1 mg/kg, route intravenous; conditions: in vivo
[17] = Volume of distribution in rhesus monkey at 1 mg/kg, iv; format: ADME, organism-based, Macaca mulatta; parameters: dose 1 mg/kg, route intravenous; conditions: in vivo
[18] = tested on: Rhesus monkey; test: AUC in rhesus monkey at 5 mg/kg, po; format: ADME, organism-based, Macaca mulatta, Plasma; parameters: dose 5 mg/kg, route oral; conditions: in vivo
[19] = Half life in rhesus monkey at 1 mg/kg, iv; format: ADME, organism-based, Macaca mulatta; parameters: dose 1 mg/kg, route intravenous; conditions: in vivo
[20] = tested on: Human immunodeficiency virus; test: Antiviral activity against HIV with reverse transcriptase MDRC4 mutant assessed as inhibition of viral replication; format: functional, organism-based; conditions: Human immunodeficiency virus 1
[21] = tested on: Human immunodeficiency virus; test: Antiviral activity against HIV with reverse transcriptase CNDO mutant assessed as inhibition of viral replication; format: functional, organism-based; conditions: Human immunodeficiency virus 1
[22] = tested on: Human immunodeficiency virus; test: Antiviral activity against HIV with reverse transcriptase L100I mutant assessed as inhibition of viral replication; format: functional, organism-based; conditions: Human immunodeficiency virus 1
[23] = tested on: Human immunodeficiency virus; test: Antiviral activity against HIV with reverse transcriptase K103N mutant assessed as inhibition of viral replication; format: functional, organism-based; conditions: Human immunodeficiency virus 1
[24] = tested on: Human immunodeficiency virus; test: Antiviral activity against HIV with reverse transcriptase Y181C mutant assessed as inhibition of viral replication; format: functional, organism-based; conditions: Human immunodeficiency virus 1
[25] = tested on: Human immunodeficiency virus; test: Antiviral activity against HIV with reverse transcriptase Y188L mutant assessed as inhibition of viral replication; format: functional, organism-based; conditions: Human immunodeficiency virus 1
[26] = tested on: Human immunodeficiency virus; test: Antiviral activity against HIV with reverse transcriptase G190A mutant assessed as inhibition of viral replication; format: functional, organism-based; conditions: Human immunodeficiency virus 1
[27] = tested on: Human immunodeficiency virus; test: Antiviral activity against HIV with reverse transcriptase G190S mutant assessed as inhibition of viral replication; format: functional, organism-based; conditions: Human immunodeficiency virus 1
[28] = tested on: Human immunodeficiency virus; test: Antiviral activity against HIV with reverse transcriptase L100I/K103N double mutant assessed as inhibition of viral replication; format: functional, organism-based; conditions: Human immunodeficiency virus 1
[29] = tested on: Human immunodeficiency virus; test: Antiviral activity against HIV with reverse transcriptase K103N/Y181C double mutant assessed as inhibition of viral replication; format: functional, organism-based; conditions: Human immunodeficiency virus 1
[30] = tested on: Human immunodeficiency virus; test: Antiviral activity against HIV with reverse transcriptase K103N/G190A double mutant assessed as inhibition of viral replication; format: functional, organism-based; conditions: Human immunodeficiency virus 1
[31] = tested on: Human immunodeficiency virus; test: Antiviral activity against HIV with reverse transcriptase Y181C/G190A double mutant assessed as inhibition of viral replication; format: functional, organism-based; conditions: Human immunodeficiency virus 1
[32] = tested on: Human immunodeficiency virus; test: Antiviral activity against HIV with reverse transcriptase K103N/P225H double mutant assessed as inhibition of viral replication; format: functional, organism-based; conditions: Human immunodeficiency virus 1
[33] = tested on: Human immunodeficiency virus; test: Antiviral activity against HIV with reverse transcriptase K101E/G190A double mutant assessed as inhibition of viral replication; format: functional, organism-based; conditions: Human immunodeficiency virus 1
[34] = tested on: Human immunodeficiency virus; test: Antiviral activity against HIV with reverse transcriptase K101E/Y181C/G190A mutant assessed as inhibition of viral replication; format: functional, organism-based; conditions: Human immunodeficiency virus 1
[35] = tested on: Human immunodeficiency virus; test: Antiviral activity against HIV with reverse transcriptase K103N/Y181C/G190A mutant assessed as inhibition of viral replication; format: functional, organism-based; conditions: Human immunodeficiency virus 1
[36] = tested on: Human immunodeficiency virus; test: Antiviral activity against HIV with reverse transcriptase V106A/G190A/F227L mutant assessed as inhibition of viral replication; format: functional, organism-based; conditions: Human immunodeficiency virus 1
[37] = tested on: Human immunodeficiency virus; test: Antiviral activity against HIV with reverse transcriptase MDRC4 mutant assessed as inhibition of viral replication relative to wild type; format: functional
[38] = tested on: Human immunodeficiency virus; test: Antiviral activity against HIV with reverse transcriptase CNDO mutant assessed as inhibition of viral replication relative to wild type; format: functional
[39] = tested on: Human immunodeficiency virus; test: Antiviral activity against HIV with reverse transcriptase L100I mutant assessed as inhibition of viral replication relative to wild type; format: functional
[40] = tested on: Human immunodeficiency virus; test: Antiviral activity against HIV with reverse transcriptase K103N mutant assessed as inhibition of viral replication relative to wild type; format: functional
[41] = tested on: Human immunodeficiency virus; test: Antiviral activity against HIV with reverse transcriptase Y181C mutant assessed as inhibition of viral replication relative to wild type; format: functional
[42] = tested on: Human immunodeficiency virus; test: Antiviral activity against HIV with reverse transcriptase Y188L mutant assessed as inhibition of viral replication relative to wild type; format: functional
[43] = tested on: Human immunodeficiency virus; test: Antiviral activity against HIV with reverse transcriptase G190A mutant assessed as inhibition of viral replication relative to wild type; format: functional
[44] = tested on: Human immunodeficiency virus; test: Antiviral activity against HIV with reverse transcriptase G190S mutant assessed as inhibition of viral replication relative to wild type; format: functional
[45] = tested on: Human immunodeficiency virus; test: Antiviral activity against HIV with reverse transcriptase L100I/K103N double mutant assessed as inhibition of viral replication relative to wild type; format: functional
[46] = tested on: Human immunodeficiency virus; test: Antiviral activity against HIV with reverse transcriptase K103N/Y181C double mutant assessed as inhibition of viral replication relative to wild type; format: functional
[47] = tested on: Human immunodeficiency virus; test: Antiviral activity against HIV with reverse transcriptase K103N/G190A double mutant assessed as inhibition of viral replication relative to wild type; format: functional
[48] = tested on: Human immunodeficiency virus; test: Antiviral activity against HIV with reverse transcriptase Y181C/G190A double mutant assessed as inhibition of viral replication relative to wild type; format: functional
[49] = tested on: Human immunodeficiency virus; test: Antiviral activity against HIV with reverse transcriptase K103N/P225H double mutant assessed as inhibition of viral replication relative to wild type; format: functional
[50] = tested on: Human immunodeficiency virus; test: Antiviral activity against HIV with reverse transcriptase K101E/G190A double mutant assessed as inhibition of viral replication relative to wild type; format: functional
[51] = tested on: Human immunodeficiency virus; test: Antiviral activity against HIV with reverse transcriptase K101E/Y181C/G190A mutant assessed as inhibition of viral replication relative to wild type; format: functional
[52] = tested on: Human immunodeficiency virus; test: Antiviral activity against HIV with reverse transcriptase K103N/Y181C/G190A mutant assessed as inhibition of viral replication relative to wild type; format: functional
[53] = tested on: Human immunodeficiency virus; test: Antiviral activity against HIV with reverse transcriptase V106A/G190A/F227L mutant assessed as inhibition of viral replication relative to wild type; format: functional
[54] = Oral bioavailability in rhesus monkey at 5 mg/kg; conditions: in vivo

N#Cc1cc(Cl)cc(Oc2cc(OCc3n[nH]c4nc(N)ccc34)ccc2Cl)c1
Ki [1]: 0.2 nM
IC95 [2]: 5 nM
IC95 [3]: 26 nM
IC95 [4]: 11 nM
IC95 [5]: 27 nM
IC95 [6]: 101 nM
clearance [7]: 9 mL/min/kg
Vd [8]: 2 L/kg
AUC [9]: 23 µM
half-life [10]: 3.5 h
clearance [11]: 5.8 mL/min/kg
Vd [12]: 1.7 L/kg
AUC [13]: 31 µM
half-life [14]: 3.9 h
bioavailability [15]: 47%
clearance [16]: 16 mL/min/kg
Vd [17]: 1.9 L/kg
AUC [18]: 0.3 µM
half-life [19]: 2.1 h
IC50 [20]: 9 nM
IC50 [21]: 1.4 nM
IC50 [22]: 1.3 nM
IC50 [23]: 2.6 nM
IC50 [24]: 4.8 nM
IC50 [25]: 881 nM
IC50 [26]: 2.9 nM
IC50 [27]: 12.3 nM
IC50 [28]: 34.8 nM
IC50 [29]: 77.7 nM
IC50 [30]: 7.2 nM
IC50 [31]: 11.6 nM
IC50 [32]: 2.2 nM
IC50 [33]: 6.9 nM
IC50 [34]: 29.5 nM
IC50 [35]: 110 nM
IC50 [36]: > 1000 nM
fold change (FC) [37]: 6.43
fold change (FC) [38]: 1
fold change (FC) [39]: 0.93
fold change (FC) [40]: 1.86
fold change (FC) [41]: 3.43
fold change (FC) [42]: 629.07
fold change (FC) [43]: 2.07
fold change (FC) [44]: 8.79
fold change (FC) [45]: 24.86
fold change (FC) [46]: 55.5
fold change (FC) [47]: 5.14
fold change (FC) [48]: 8.29
fold change (FC) [49]: 1.57
fold change (FC) [50]: 4.93
fold change (FC) [51]: 21.07
fold change (FC) [52]: 78.93
fold change (FC) [53]: >714
bioavailability [54]: 1%
